Results: ChEMBL document CHEMBL1153109, “New potent 5-nitroindazole derivatives as inhibitors of Trypanosoma cruzi growth: synthesis, biological evaluation, and mechanism of action studies” (Bioorg Med Chem, 2009)

Columns and labels:
[1] = system: Radical scavenging activity; experiment: Antioxidant activity assessed as DPPH radical scavenging activity; format: functional; set-up: concentration or dose not given beside the values
Procedure, shortened: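 Scavenging of DPPH radical measured by ESR. Reaction mixtures contain 1.0 mM dpph and 1.0 mM 5-NI, both prepared in acetonitrile. The control contains no 5-NI. Signal recorded 1 min after the start of the reaction at microwave frequency 9.72 GHz and power 20 mW.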

Caco-2 = experiment: Cytotoxicity against human Caco-2 cells at 25 uM by MTT assay; format: cell-based; details: caco-2, 25 µM
Procedure, shortened: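 Caco-2 cells kept in DMEM-F12 with 10% FBS, penicillin and streptomycin at 37 °C, 5% CO₂. Cells plated at 5 × 10⁴ cells/mL, then exposed to compound in PBS for 2 h. After washing, cells incubated with 0.5 mg/mL MTT for 120 min at 37 °C. Formazan dissolved in DMSO for 10 min at 37 °C and read at 540 nm.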

Trypanosoma cruzi [2] = experiment: Antitrypanosomal activity against Trypanosoma cruzi CL Brener epimastigotes after 5 days; format: functional, organism-based; details: 120 h
Procedure, shortened: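 CL Brener epimastigotes grown at 28 °C in BHI–Tryptose with 5% FBS. Stationary-phase (10-day) cells inoculated at 1 × 10⁶ cells/mL into medium with drug from a DMSO stock (final DMSO ≤0.4%); control contains 0.4% DMSO. Growth followed by A600. Inhibition at day 5 is computed from the day 0 and day 5 absorbances relative to control. IC50 is the concentration reducing the absorbance ratio to 50%.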

Trypanosoma cruzi [3] = experiment: Inhibition of parasitic respiration in Trypanosoma cruzi tulahuen epimastigotes assessed as oxygen uptake at 0.83 mM relative to control; format: functional
Trypanosoma cruzi [4] = experiment: Inhibition of parasitic respiration in Trypanosoma cruzi tulahuen epimastigotes assessed as oxygen uptake at 0.42 mM relative to control; format: functional
Trypanosoma cruzi [5] = experiment: Inhibition of parasitic respiration in Trypanosoma cruzi tulahuen epimastigotes assessed as oxygen uptake at 2 mM relative to control; format: functional
Trypanosoma cruzi [6] = experiment: Inhibition of parasitic respiration in Trypanosoma cruzi tulahuen epimastigotes assessed as oxygen uptake at 0.208 mM relative to control; format: functional
Trypanosoma cruzi [7] = experiment: Inhibition of parasitic respiration in Trypanosoma cruzi tulahuen epimastigotes assessed as oxygen uptake at 0.104 mM relative to control; format: functional

| IC50 (Trypanosoma cruzi [2]) [µM] | Compound | Activity [1] [%] | Cytotoxicity (Caco-2) [%] | Oxygen uptake at 830 µM (Trypanosoma cruzi [3]) [%] | Oxygen uptake at 420 µM (Trypanosoma cruzi [4]) [%] | Oxygen uptake at 2000 µM (Trypanosoma cruzi [5]) [%] | Oxygen uptake at 208 µM (Trypanosoma cruzi [6]) [%] | Oxygen uptake at 104 µM (Trypanosoma cruzi [7]) [%] |
| --- | --- | --- | --- | --- | --- | --- | --- | --- |
| > 25 | COc1nn(CCN(C(C)C)C(C)C)c2ccc([N+](=O)[O-])cc12 | < 30 | 15 | – | – | – | – | – |
| 19.3 | O=[N+]([O-])c1ccc2c(c1)c(OCc1ccccc1)nn2CCCCCCBr | < 30 | – | 100 | 100 | 100 | – | – |
| > 25 | CCN(CC)CCn1nc(OC)c2cc([N+](=O)[O-])ccc21 | < 30 | 0 | – | – | – | – | – |
| > 25 | COc1nn(CCCN2CCCCC2)c2ccc([N+](=O)[O-])cc12 | < 30 | 0 | – | – | – | – | – |
| 12.9 | O=[N+]([O-])c1ccc2c(c1)c(OCc1ccccc1)nn2CCCCCN1CCc2ccccc2C1 | < 30 | 15 | – | – | – | – | – |
| 67.8 | COc1nn(CCCBr)c2ccc([N+](=O)[O-])cc12 | < 30 | – | – | – | – | – | – |
| > 25 | COc1nn(CCCN(C)C)c2ccc([N+](=O)[O-])cc12 | < 30 | 29 | – | – | – | – | – |
| 11.3 | CCN(CC)CCn1nc(OCc2ccccc2)c2cc([N+](=O)[O-])ccc21 | < 30 | 30 | – | – | – | – | – |
| > 25 | COc1nn(CCN(C)C)c2ccc([N+](=O)[O-])cc12 | < 30 | 15 | – | – | – | – | – |
| 7.4 | O=[N+]([O-])c1ccc2c(c1)c(OCc1ccccc1)nn2CCCCCCN1CCCCC1 | < 30 | 33 | – | – | – | – | – |
| > 25 | COc1nn(CCN2CCCCC2)c2ccc([N+](=O)[O-])cc12 | < 30 | 10 | – | – | – | – | – |
| 9.2 | CC(C)N(CCn1nc(OCc2ccccc2)c2cc([N+](=O)[O-])ccc21)C(C)C | < 30 | 0 | – | – | – | – | – |
| 10.5 | O=[N+]([O-])c1ccc2c(c1)c(OCc1ccccc1)nn2CCCCCN1CCCCCC1 | > 40 | 25 | – | – | – | – | – |
| 25 | CN(C)CCn1nc(OCc2ccccc2)c2cc([N+](=O)[O-])ccc21 | < 30 | 12 | – | 51 | – | 64 | – |
| > 25 | COc1nn(CCN2CCOCC2)c2ccc([N+](=O)[O-])cc12 | < 30 | 0 | – | – | – | – | – |
| 8.4 | O=[N+]([O-])c1ccc2c(c1)c(OCc1ccccc1)nn2CCN1CCCCC1 | < 30 | 27 | – | – | – | – | – |
| > 25 | O=[N+]([O-])c1ccc2c(c1)c(OCc1ccccc1)nn2CCN1CCOCC1 | < 30 | 0 | – | – | – | – | – |
| 9.4 | CN(C)CCCCCCn1nc(OCc2ccccc2)c2cc([N+](=O)[O-])ccc21 | > 40 | 40 | – | 52 | – | 59 | 100 |
| 20.7 | O=[N+]([O-])c1ccc2c(c1)c(OCc1ccccc1)nn2CCCCCBr | < 30 | – | 100 | 100 | 38 | – | – |
| 7.5 | O=[N+]([O-])c1ccc2c(c1)c(OCc1ccccc1)nn2CCCCCN1CCCC1 | < 30 | 25 | – | – | – | – | – |
